In the library only some 2.1% were active in any assay of this set; here they are far more common.
APJ agonist = APJ receptor agonism | CHO-K1 APJ PathHunter beta-arrestin, luminescence; 0% DMSO wells, 100% apelin | 0.11% of 330,000 active | activation, % at 20 µM | P35414;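 active = activation more than six SD over the plate average, tested at 20 µM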;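 also: 0% = DMSO alone and 100% = apelin-13 at 10 nM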
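Incubation: overnight seeding, 90 min compound at 25 °C, 1 h detection; test system: PathHunter CHO-K1 APJ (AGTRL-1) beta-arrestin reporter cells; amount: 1000 cells/well; doses: one dose, 20 µM compound, 1% DMSO; measured by: beta-gal luminescence; measure: agonist-driven arrestin binding to APJ; benchmarks: negative DMSO alone, positive Apelin-13 at 10 nM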
CXCR6 inh = blocks human CXCR6 beta-arrestin recruitment; O00574; CHO-K1 PathHunter CXCR6 beta-arrestin, luminescence; inhibition, % at 20 µM; 0.36% of 360,000 active; AID 602244; in the data active = inhibition above about 34%, passing the limit was not always enough;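 also: antagonist mode with CXCL16 agonist at 10 nM final; 0% = 10 nM CXCL16 with DMSO and 100% = unstimulated wells without agonist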
Target sequence (O00574 whole entry, looked up): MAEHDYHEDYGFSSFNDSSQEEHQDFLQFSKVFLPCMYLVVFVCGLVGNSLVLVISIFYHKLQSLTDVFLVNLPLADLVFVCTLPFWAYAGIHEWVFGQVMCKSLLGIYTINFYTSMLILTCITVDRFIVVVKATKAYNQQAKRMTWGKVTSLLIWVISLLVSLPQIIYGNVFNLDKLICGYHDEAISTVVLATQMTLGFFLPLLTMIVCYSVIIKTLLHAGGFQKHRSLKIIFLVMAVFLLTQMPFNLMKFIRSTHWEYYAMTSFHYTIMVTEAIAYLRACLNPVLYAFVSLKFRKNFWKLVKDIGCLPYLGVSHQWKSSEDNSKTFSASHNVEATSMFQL
EBI2 antag = blocks human EBI2 receptor beta-arrestin signaling; P32249; EBI2 beta-arrestin recruitment, luminescence, 7a,25-OHC stimulated; inhibition, % at 5 µM; 0.81% of 360,000 active; AID 651636; in the data active = inhibition above about 38%;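 also: enzyme fragment complementation signal reports receptor beta-arrestin coupling in cells; 0% = agonist plus DMSO wells and 100% = wells without agonist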
APJ antag = blocks the human apelin receptor APJ; AID 2521; CHO-K1 APJ beta-arrestin complementation, luminescence; 0.32% of 330,000 active; inhibition, % at 20 µM;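 active = inhibition above about 40% at 20 µM, limit read from the data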;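 also: cells challenged with 10 nM apelin-13 agonist together with compound; plate controls were apelin-13 plus DMSO wells for no effect and DMSO wells lacking apelin-13 for full effect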
m5-HT2A agonist = activates the mouse 5-HT2A serotonin receptor. 0.66% of 360,000 active. activation, % at 7.6 µM. AID 624169. CHO-K1 mHTR2A beta-arrestin complementation, luminescence; percent of 30 µM serotonin response. P35363;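 active = activation above a run cutoff, the mean activation of all tested compounds plus 3 SD, cut at about 14% in these data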;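 also: 0% = plate median of compound wells and 100% = 30 µM serotonin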
CCR6 antag = CCR6 (human) receptor antagonism. 0.49% of 340,000 active. P51684. CHO-K1 CCR6 PathHunter beta-arrestin, luminescence, CCL20-stimulated. inhibition, % at 20 µM;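 active = compounds whose inhibition of the agonist-driven luminescence signal at 20 µM reaches about 50%, limit read from the data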;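 also: cells stimulated with CCL20 at 14 nM final; plate controls were DMSO with CCL20 for no effect and DMSO without agonist for full effect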
MOR ag counter = OPRM1 agonism in mouse HTR2A counterscreen. shares compounds with m5-HT2A agonist. U2OS OPRM1 beta-arrestin PathHunter, luminescence; DMSO 0%, DAMGO 9.3 µM 100%. activation, % at 9.3 µM. 5.3% of 2,300 active. AID 624380;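 active = mean activation above the mean of DMSO-only wells plus 3 SD, cut at about 0.5% in these data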
HTR2A ag conf = mouse HTR2A agonism confirmed; shares compounds with m5-HT2A agonist; activation, % at 7.6 µM; CHO-K1 PathHunter beta-arrestin recruitment, luminescence; DMSO 0%, 30 µM serotonin 100%; 19% of 2,300 active;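 active = mean activation across triplicates above the hit threshold derived in the original primary screen, cut at about 15% in these data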
* marks the source's active call; other numbers are inactive results; · = no result given.

SMILES	APJ agonist	CXCR6 inh	EBI2 antag	APJ antag	m5-HT2A agonist	CCR6 antag	MOR ag counter	HTR2A ag conf
O=C(COc1ccc2ccccc2c1)N1CCNCC1	-2	-8	10	-21	4	2	·	·
Cc1ccn(CCNC(=O)C2CCC(=O)N(CCc3ccc(Cl)cc3)C2)n1 (centres undefined)	-4	-4	10	10	24*	10	0	-3
OCCNc1nc(Nc2ccccc2C(F)(F)F)nc(N2CCCC2)n1	-3	5	7	14	17*	1	-1	-3
COc1cc(/C=C2/C(=O)NN(c3ccccc3)C2=O)cc(Br)c1O	-6	32	1	34	4	40	·	·
COc1ccccc1CNC(=O)COC(=O)c1ccc2c(=O)n3c(nc2c1)CCCCC3	-1	-3	-3	13	18*	7	-1	0
Cc1ccc(Oc2cnc3ccccc3n2)cc1	0	8	-16	-5	-2	2	·	·
O=C(Nc1cnc2ccccn2c1=O)c1ccc(F)cc1	-1	3	2	-18	17*	2	-1	-3
C[C@@H]1CN([C@@H](C)CO)S(=O)(=O)c2ccc(-c3ccccc3)cc2O[C@@H]1CN(C)Cc1ccccc1C(=O)O	·	8	-3	·	19*	·	-1	-1
CCOC(=O)Cc1cc(=O)[nH]n(-c2ccccc2)c1=O	·	-3	-9	·	7	-1	·	·
CCCCN1C(=O)C(=O)N(CC(=O)c2ccc3c(c2)OCO3)C1=O	-4	-10	7	-23	6	10	·	·
Nc1ccc2c(Cl)cc(Cl)cc2c1	·	-20	-25	·	-2	·	·	·
O=S(=O)(c1ccc(OCC(O)CN2CCN(c3ccccc3O)CC2)cc1)N1CCOCC1 (centres undefined)	0	-13	-15	11	19*	4	-1	46*
Cc1ccc([C@@H]2[C@@H]3C(=O)N(C)C(=O)[C@@H]3[C@]3(C)C(=O)N(Cc4ccccn4)CC(=O)N23)o1	3	0	-7	4	17*	0	-1	-2
Cc1ccccc1-c1ccc(/C=C2/SC(N3CCOCC3)=NC2=O)o1	0	3	-3	-14	21*	15	-1	89*
O=C(NC1CCCC1)c1cc(COc2ccc3ncccc3c2)on1	0	-13	-6	-4	0	6	·	·
O=C1Nc2ccccc2/C1=C/c1ccc([N+](=O)[O-])cc1	-2	3	20	-39	28*	0	1.0*	-1
O=C(Nc1ccc(-n2cc(Br)cn2)cc1)c1ccncc1	-4	-5	-3	4	9	-7	·	·
CN(C(=O)Cn1nc(C(=O)O)c2ccccc2c1=O)C1(C#N)CCCCC1	-2	8	10	20	19*	-5	0	9
O=C(CCl)NC1(C(=O)O)CCCC1	·	3	-1	·	-1	·	·	·
COc1cccc(NC(=O)c2ccc(CN3CCN(c4ccccc4)CC3)cc2)c1	-1	-3	30	-6	33*	14	0	60*
CCCc1[nH]nc2c1C(c1ccsc1)C(C#N)=C(N)O2 (centres undefined)	-3	-4	-18	20	21*	5	-1	-4
O=C(NCC1CCCN(C2Cc3ccccc3C2)C1)c1cccs1 (centres undefined)	-3	-3	-1	-1	19*	6	0	15*
CCOC(=O)NC(Nc1ccc(C)cn1)(C(F)(F)F)C(F)(F)F	1	-5	-20	18	2	-5	·	·
C[C@H](CO)N1C[C@H](C)[C@@H](CN(C)C(=O)Nc2ccc(F)cc2)OCc2cnnn2CCCC1=O	·	-2	-9	·	6	·	·	·
COc1ccc(CCC(=O)OCC(=O)c2c(N)n(CC(C)C)c(=O)n(C)c2=O)cc1	13	-9	-18	6	17*	2	0	-1
SMILES	APJ agonist	CXCR6 inh	EBI2 antag	APJ antag	m5-HT2A agonist	CCR6 antag	MOR ag counter	HTR2A ag conf
C#CCN(C[C@H]1[C@H](OC(=O)NCCCCCC)[C@H](OC(=O)NCCCCCC)C[C@H]2C(=O)N(c3ccccc3)C(=O)[C@@H]12)S(=O)(=O)c1ccc(C)cc1	·	-1	3	·	15*	·	0	-6
Cc1cc(NN)nc(NS(=O)(=O)c2ccc(Cl)cc2)n1	0	-3	-9	-5	16*	-20	0	7
Cc1ccsc1CN1CCN(c2ccccn2)CC1	-4	5	-3	35	35*	17	-1	98*
CC(=O)Nc1ccc(-c2ccnc3c2CC(C(=O)Nc2cccc(N(C)C)c2)O3)cc1 (centres undefined)	·	-6	-6	·	-5	·	·	·
O=C(NCCS(=O)(=O)N1CCN(c2ccccc2)CC1)C1CC1	-5	-5	8	-1	-2	3	·	·
COc1ccc(CC(=O)N2CCN(S(=O)(=O)c3ccc(Cl)s3)CC2)cc1	-1	2	27	15	-1	2	·	·
O=C(O)c1ccccc1Nc1ccnc(C(F)(F)F)c1	1	-7	3	15	19*	-6	-1	-1
COc1ccc(-n2c(SCC(=O)Nc3cc(C(=O)O)ccc3C)nc3ccccc3c2=O)cc1Cl	-3	5	5	-13	17*	5	-1	-2
O=C(NCc1ccc(F)cc1)C1CCN(S(=O)(=O)N2CCC3(CC2)OCCO3)CC1	-1	-7	6	-14	4	-13	·	·
O=C1CC[C@@H](C(=O)N2CSC[C@H]2C(=O)O)N1	2	4	-1	10	46*	11	-1	-4
Cc1cc(/C=N/N2CCN(C)CC2)c(C)n1-c1ccccc1F	-8	-3	-1	-5	-7	8	·	·
O=C(Nc1ccc(C(=O)N2CCOCC2)cc1)c1ccc([N+](=O)[O-])cc1	0	-9	-5	4	6	-22	·	·

Screening results: PubChem BioAssay, several laboratories
